# Bioassay records: PubChem, several laboratories
# A selection: hits, their analogues and other compounds. The true share with any hit is near 2.6%.
# T cell modulator: T cell immune modulation candidate | 0.068% of 330,000 active | response (vesicle binding), % at 7 µM | 2C CD8+ T cell-vesicle binding, flow cytometry; active compounds read low | AID 2052;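 active means response, share of CD8 T cells binding vesicles, and their 90th percentile fluorescence all below set limits, cut at about 80% in these data, passing the limit was not always enough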;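 further: values below 100% mean blocked vesicle binding to the CD8+ T cells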
#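 Assay system: 2C TCR transgenic mouse naive CD8+ T cells, MACS-purified | Read-out: CD8+ gate FL2 mean fluorescence as % of same-row positive control | Signal: High-throughput flow cytometry with anti-B7-1 and anti-CD8 staining | Timing: Binding step 1.5 h, 37 °C, antibody labelling 20 min, ice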
# Myeloid diff MLP: promotes myeloid progenitor differentiation. 1% of 360,000 active. calls only at 10 µM. ER-HoxA9 myeloid progenitors, lysozyme-GFP differentiation, flow cytometry;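 active means normalized GFP-positive differentiation at or above the plate's own cutoff, the solvent-only control mean plus 3 SD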;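 further: cells exposed to compound for four days before flow analysis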
# SKN-1 block: C. elegans SKN-1 inhibition | 0.49% of 360,000 active | C. elegans VP596 Pgst-4::GFP/RFP ratio, acrylamide-induced, 24 h | AID 624304 | inhibition, % at 21.8 µM;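 active means interference check ratio from 0.5 to 1.5 plus GFP to RFP signal ratio inhibition reaching or exceeding a fixed threshold, cut at about 30% in these data, passing the limit was not always enough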
# Rce1 inhib: yeast Ras-converting enzyme inhibition; yeast membranes, quenched prenylated peptide cleavage fluorescence; calls only; 0.27% of 290,000 active; AID 2563;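 active means fall in fluorescence gain of 50% or more versus controls, with final raw signal at or below 3038400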
# GRK2 inh: blocks RNA aptamer binding to human GRK2; bead flow cytometry, FAM-aptamer displacement from GRK2; inhibition of aptamer binding, % at 10 µM; 0.59% of 330,000 active; AID 488847;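 active means inhibition of aptamer binding above 40%, roughly 3 SD of noise, on plates passing a quality check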;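 further: median bead fluorescence of bound FAM aptamer so fluorescent compounds give negative values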
# Rin1-Abl PPI inh: blocks binding of human Rin1 to Abl; TR-FRET Rin1/Abl binding, biochemical; inhibition, % at 7.35 µM; 0.4% of 360,000 active; P00519+Q13671; AID 588664; in the data active means inhibition above about 5%, passing the limit was not always enough
# Target sequence (P00519 whole entry, looked up): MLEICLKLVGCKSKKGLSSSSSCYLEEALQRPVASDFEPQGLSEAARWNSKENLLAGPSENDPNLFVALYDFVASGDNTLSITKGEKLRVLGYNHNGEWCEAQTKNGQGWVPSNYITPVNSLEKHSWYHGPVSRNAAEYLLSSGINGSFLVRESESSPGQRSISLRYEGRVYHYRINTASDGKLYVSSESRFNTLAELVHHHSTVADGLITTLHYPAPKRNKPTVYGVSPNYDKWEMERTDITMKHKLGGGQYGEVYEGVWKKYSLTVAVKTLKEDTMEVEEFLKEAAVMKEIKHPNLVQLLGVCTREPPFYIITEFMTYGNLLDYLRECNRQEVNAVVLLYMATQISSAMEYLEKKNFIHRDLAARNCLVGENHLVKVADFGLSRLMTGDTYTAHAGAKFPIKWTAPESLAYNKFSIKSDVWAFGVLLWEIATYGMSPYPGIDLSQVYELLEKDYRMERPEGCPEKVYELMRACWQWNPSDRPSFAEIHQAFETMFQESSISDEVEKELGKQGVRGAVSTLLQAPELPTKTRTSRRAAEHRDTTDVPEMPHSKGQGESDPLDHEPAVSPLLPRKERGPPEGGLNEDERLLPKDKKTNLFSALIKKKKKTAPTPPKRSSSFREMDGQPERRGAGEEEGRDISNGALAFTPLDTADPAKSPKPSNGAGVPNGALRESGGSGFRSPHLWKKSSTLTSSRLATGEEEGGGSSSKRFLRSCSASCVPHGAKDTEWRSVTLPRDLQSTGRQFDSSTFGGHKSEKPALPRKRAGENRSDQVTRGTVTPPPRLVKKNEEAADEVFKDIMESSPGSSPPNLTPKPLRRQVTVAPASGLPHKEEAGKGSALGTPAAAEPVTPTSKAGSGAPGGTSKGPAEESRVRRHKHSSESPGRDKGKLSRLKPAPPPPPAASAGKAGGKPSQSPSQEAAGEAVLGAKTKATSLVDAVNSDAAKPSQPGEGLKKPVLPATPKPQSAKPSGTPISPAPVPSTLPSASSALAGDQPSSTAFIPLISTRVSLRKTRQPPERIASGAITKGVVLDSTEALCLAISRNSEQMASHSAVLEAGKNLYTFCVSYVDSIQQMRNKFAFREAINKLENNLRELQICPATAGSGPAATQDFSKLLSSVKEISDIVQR
# Target sequence (Q13671 whole entry, looked up): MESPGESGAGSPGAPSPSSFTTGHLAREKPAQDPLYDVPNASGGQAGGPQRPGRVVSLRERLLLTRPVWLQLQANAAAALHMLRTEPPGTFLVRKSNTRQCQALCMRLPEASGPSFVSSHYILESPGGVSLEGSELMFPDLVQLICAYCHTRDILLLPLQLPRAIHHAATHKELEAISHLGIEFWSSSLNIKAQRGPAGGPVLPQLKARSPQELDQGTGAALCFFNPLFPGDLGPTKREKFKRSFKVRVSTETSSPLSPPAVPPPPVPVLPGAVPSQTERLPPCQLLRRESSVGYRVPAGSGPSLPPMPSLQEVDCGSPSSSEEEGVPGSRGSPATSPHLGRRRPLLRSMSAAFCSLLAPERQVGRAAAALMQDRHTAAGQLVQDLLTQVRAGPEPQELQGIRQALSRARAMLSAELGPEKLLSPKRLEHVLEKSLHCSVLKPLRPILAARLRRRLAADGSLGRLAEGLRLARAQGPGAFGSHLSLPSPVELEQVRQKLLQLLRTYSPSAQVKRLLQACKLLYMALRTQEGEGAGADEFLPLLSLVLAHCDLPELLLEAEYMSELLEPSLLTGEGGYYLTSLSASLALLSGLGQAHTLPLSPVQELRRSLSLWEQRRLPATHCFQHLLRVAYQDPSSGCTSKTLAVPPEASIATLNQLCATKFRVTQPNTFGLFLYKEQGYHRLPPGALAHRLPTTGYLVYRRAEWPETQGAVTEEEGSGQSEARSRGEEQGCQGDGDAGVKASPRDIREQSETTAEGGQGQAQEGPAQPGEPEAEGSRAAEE
# Rin1-Abl confirm: confirmation of inhibitors of human Rin1-Abl interaction | shares compounds with Rin1-Abl PPI inh | TR-FRET Rin1-Abl binding, purified proteins | inhibition, % at 7.35 µM | 49% of 1,300 active
# GFP quench-1: quenches GFP fluorescence, counter-screen for Rin1-Abl inhibitors. shares compounds with Rin1-Abl PPI inh. inhibitors/quenchers counterscreen. inhibition, % at 6.75 µM. 8.5% of 1,300 active;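 further: ABL1-eGFP fusion protein alone without its partner RIN1-SBP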
# GFP quench DR: counter-screen for Rin1-Abl inhibitors: GFP quenchers, dose response | shares compounds with Rin1-Abl PPI inh | IC50, µM | 230 tested, under 10 active | GFP fluorescence interference/quenching counterscreen; call rule not given here;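 further: ABL1-eGFP fusion protein alone without its RIN1 binding partner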
# GFP quench-2: quenches GFP fluorescence in Rin1-Abl counterscreen | shares compounds with Rin1-Abl PPI inh | GFP fluorescence quenching counterscreen, biochemical | IC50, µM | 25 tested, under 10 active | AID 602397; call rule not given here
# A number is an active result; – = inactive; · = not tested or not shown. Unless noted, no stated cut-off is given here; in the data, active means inhibition above about 6.5%; inactive means the rest.
SMILES,T cell modulator,Myeloid diff MLP,SKN-1 block,Rce1 inhib,GRK2 inh,Rin1-Abl PPI inh,Rin1-Abl confirm,GFP quench-1,others
Cc1ccccc1C(=O)NNC(=O)Cc1ccccc1,–,–,–,–,–,9.3,–,–,
COc1ccccc1CN1C[C@@H]2C[C@@H](c3ccc4nsnc4c3)N3CCC[C@@]23C1=O,–,–,–,–,–,22,25,–,GFP quench DR=–
CCOC(=O)CC1ON(C)C(=O)N1c1ccc(Cl)cc1Cl (centres undefined),–,–,–,–,–,7.0,–,–,
Cc1[nH][nH]c(=O)c1C(c1ccc(-c2ccc(Cl)c(Cl)c2)o1)c1c(C)[nH][nH]c1=O,–,–,–,–,–,13,–,–,
CN(C(=O)c1ccc(NC(=O)Cc2ccc(NC(=O)C3CCN(C(=O)C4CC4)CC3)cc2)cc1)C1CC1,–,–,–,·,–,37,34,–,GFP quench DR=–
CC(C)CN1C(=O)NC(NS(=O)(=O)c2ccc(N)cc2)(C(F)(F)F)C1=O (centres undefined),–,–,–,–,–,6.7,–,–,
COC(CNC(=O)c1ccc(CS(=O)(=O)c2ccc(Br)cc2)o1)OC,–,–,–,–,–,–,·,·,
COc1ccc(C2c3c(nc[nH]c3=O)Oc3nc[nH]c(=O)c32)cc1,–,–,–,–,–,50,64,–,GFP quench DR=–
CCCCOc1cc(NCc2ccccc2)c2ncn(C(C)C)c2c1,–,–,–,·,–,–,·,·,
O=C1C=C(Nc2ccc(O)cc2)CC(c2ccco2)C1 (centres undefined),–,–,–,–,–,–,·,·,
CC(C)(OC(=O)c1ccc(F)cc1)c1cc2ccccc2c(=O)o1,–,–,–,·,–,–,·,·,
CN(C(=O)c1ccc(NC(=O)Cc2ccc(NC(=O)C3CCN(C(=O)c4ccccc4)CC3)cc2)cc1)C1CC1,–,–,–,·,–,77,79,–,GFP quench DR=–;GFP quench-2=–
O=S(=O)(NCCCc1ccccc1)c1ccccc1,–,–,–,–,–,–,·,·,
CN1CCN(C(=O)c2cccc(-c3cc(O)c4ncccc4c3)c2)CC1,–,–,–,·,–,26,33,7.4,
CCOC(=O)c1ccc(NC(=O)N2CCN(c3ccccc3OC)CC2)cc1,–,–,–,·,–,9.4,16,–,
Cc1ccc(C2/C(=C(\O)c3ccc4c(c3)OCCO4)C(=O)C(=O)N2CC2CCCO2)cc1 (centres undefined),–,–,–,–,–,8.5,–,–,
COc1cc(NC(=O)c2ccccc2)c(OC)cc1NC(=O)Cc1ccc(F)cc1,–,–,–,–,–,–,·,·,
Cn1cc(CCC(=O)N2CCCC(C(=O)c3cccc4ccccc34)C2)cn1 (centres undefined),–,–,–,–,–,–,·,·,
O=S1(=O)CC2SC(=S)N(c3ccccc3)C2C1 (centres undefined),–,–,–,–,–,–,·,·,
Cc1ccc(C(=O)NCC(=O)N2CCCN(S(=O)(=O)c3ccc(C)cc3)CC2)cc1,·,–,–,·,·,–,·,·,
COc1cccc(CN2CCC2(C)C(=O)Nc2ccc3c(c2)CCN3C(C)=O)c1F (centres undefined),·,–,–,·,·,–,·,·,
CC1CCCN(C(=O)C2CCN(S(=O)(=O)c3ccc4c(c3)CC(C)N4C(=O)C3CC3)CC2)C1 (centres undefined),–,–,–,–,–,15,–,–,
COc1ccccc1/C=C\C(=O)NCC(=O)N/N=C/c1cccc(OC)c1O,–,–,–,–,–,–,·,·,
Cc1ccc(Cl)c2sc(NC(=O)C3=COCCO3)nc12,–,–,–,–,–,–,·,·,
Cc1ccc(NC(=O)CN2CCCCCC2)c(Br)c1,·,–,–,–,·,10,–,–,
SMILES,T cell modulator,Myeloid diff MLP,SKN-1 block,Rce1 inhib,GRK2 inh,Rin1-Abl PPI inh,Rin1-Abl confirm,GFP quench-1,others
Cc1ccccc1OCCC(=O)N1CCN(S(=O)(=O)c2ccc(Cl)cc2)CC1,–,–,–,–,–,–,·,·,
CCCCCCCOC(=O)C1=C(C)Nc2ncnn2C1c1cccs1 (centres undefined),–,–,–,–,–,7.5,–,–,
Cc1cc(C)cc(NC(=O)N2CCNC(=O)C2CC(=O)Nc2cc(Cl)ccc2Cl)c1 (centres undefined),–,–,–,–,–,10,8.0,–,
COC(=O)C1=C[C@@H](C(=O)OC)[C@@H]2C3=C(C(=O)C2(C)C)[C@H](c2ccccc2)[C@@H]2C(=O)N(C)C(=O)[C@@H]2[C@@H]3C1,–,–,–,–,–,19,17,–,
CCCCCCCCNC(=O)/C(C#N)=C/c1ccc2c(c1)OCCO2,–,–,–,–,–,–,·,·,
CCC(C)(C)n1nnnc1C(c1cccnc1)N1CCCc2ccccc21 (centres undefined),–,–,–,–,–,43,48,–,GFP quench DR=–
COc1ccc(CCNC(=O)CSc2nc3[nH]ncc3c(=O)n2-c2ccccc2Br)cc1OC,–,–,–,–,–,8.2,8.6,–,
Cc1ccc(NS(=O)(=O)c2cc(OCC(N)=O)c(C)cc2Cl)cc1C,–,–,–,–,–,12,–,–,
COC(=O)c1c(C)nc(C)c2c(=O)oc3ccccc3c12,–,–,–,–,–,15,38,–,GFP quench DR=–
COc1ccc(CCNC(=O)CSc2nc(C)nc3c2c(=O)n(C)c(=O)n3C)cc1OC,–,–,–,–,–,21,21,–,GFP quench DR=–
CN1CCN(c2cc(-c3cc(O)c4ncccc4c3)ccn2)CC1,–,–,–,·,–,14,17,10.0,
CN(CCCn1cnc2c(OCc3ccccc3)ncnc21)Cc1ccco1,·,–,–,·,·,–,·,·,
O=C(CSc1nncs1)Nc1ccc2[nH]c(=O)[nH]c2c1,–,–,–,–,–,–,·,·,
Cc1ccc(NC(=O)Cn2nc(C(F)(F)F)c3c2CCC3)cc1,–,–,–,–,–,5.0,–,–,
O=c1[nH]c(CSc2ccccn2)nc2c1oc1ccccc12,–,–,–,–,–,9.9,–,–,
Cc1cc(C)cc(NC(=S)N2CCC(NC(=O)C3CCCCC3)CC2)c1,–,–,–,–,–,–,·,·,
CC(C)CCNC(=O)c1nn(Cc2ccccc2)c(=O)c2ccccc12,–,–,–,·,–,–,·,·,
Cc1cc(C)n(-c2nc(NCCO)c3c4c(sc3n2)CCCC4)n1,–,–,–,–,–,–,·,·,
